Source: PubChem (Sanford-Burnham Center for Chemical Genomics)
FLuc inhib CS: inhibits firefly luciferase, flagging false hits in luciferase inhibition screens; P08659; 200,000 compounds, 1.5% hits; ATPLite firefly luciferase biochemical luminescence, 10 min; inhibition, % at 10 µM;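 active = inhibition above about 50% when tested at 10 µM, limit read from the data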
Target sequence (P08659 whole entry, looked up): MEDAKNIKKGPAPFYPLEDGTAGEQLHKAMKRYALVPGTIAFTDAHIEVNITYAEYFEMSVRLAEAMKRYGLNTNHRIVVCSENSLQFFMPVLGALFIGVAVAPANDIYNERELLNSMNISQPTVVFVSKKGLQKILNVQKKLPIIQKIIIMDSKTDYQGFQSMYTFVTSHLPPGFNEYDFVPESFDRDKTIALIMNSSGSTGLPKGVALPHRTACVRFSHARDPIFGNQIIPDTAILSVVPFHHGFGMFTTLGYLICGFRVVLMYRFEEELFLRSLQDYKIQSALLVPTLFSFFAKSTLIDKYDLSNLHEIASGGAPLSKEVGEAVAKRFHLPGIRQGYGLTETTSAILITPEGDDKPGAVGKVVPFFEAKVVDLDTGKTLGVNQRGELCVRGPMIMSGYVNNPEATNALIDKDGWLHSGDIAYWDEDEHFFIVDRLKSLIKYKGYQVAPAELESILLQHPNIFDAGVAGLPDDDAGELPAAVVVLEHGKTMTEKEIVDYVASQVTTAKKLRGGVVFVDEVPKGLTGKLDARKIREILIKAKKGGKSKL
Diaphorase inh: inhibits diaphorase or chemically oxidizes, flagging diaphorase assay artifacts; diaphorase resazurin-to-resorufin fluorescence, NADH, 16 min; bacterial (C. kluyveri) enzyme, not human; inhibition, % at 20 µM; 190,000 compounds, 0.69% hits; AID 1217;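 active = primary screen inhibition at 20 µM above a set limit, cut at about 50% in these data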
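Test system: Clostridium kluyveri diaphorase enzyme / Quantity: diaphorase at 0.14 U/mL in enzyme working solution / Incubation: 16-min room-temperature incubation before reading / Benchmarks: NADH-free wells as positive control, DMSO-only neutral wells / Signal: resorufin fluorescence 544/590 nm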
Diaphorase act: diaphorase activation or chemical reduction counter-screen; activation factor at 20 µM; 190,000 compounds, 0.005% hits; Diaphorase/resazurin coupled assay, resorufin fluorescence, 16 min; active compounds read high; 1 = vehicle wells, 0 = NADH-free wells;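 active = diaphorase activity raised at least twofold by the compound at 20 µM; inactive = activation factor below 2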
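System – purified diaphorase enzyme from Clostridium kluyveri · Input – enzyme 0.07 U/mL final · Also added – final NADH 0.114 mM, resazurin 0.1 mM · Measured by – fluorescence of resorufin, 544 nm excitation, 590 nm emission · Timing – 16 min enzyme reaction, ambient temperature · Measure – resorufin increase flagging diaphorase activators or reducers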
FLuc act counter: firefly luciferase counter-screen for stimulation assays | P08659 | ATPlite luciferase biochemical, luminescence, 10 min; 0 = ATP-free wells, 1 = DMSO control | activation factor at 10 µM | 200,000 tested, under 10 active | AID 1027;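 active = luciferase activation factor, scaled between plate controls, of at least 2 with compound at 10 µM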
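Material: luciferase plus luciferin reagent, cell-free. Medium: PBS buffer for ATP. Also added: ATP substrate, dispensed from a 10.24 µM working solution in PBS. Doses: test compounds dosed from 2 mM stocks in 100% DMSO. Incubation: 10 min post-reagent at room temperature. Technique: light output (luminescence). Read-out basis: luminescence gain marking luciferase activators.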
G6PDH CS: inhibits Leuconostoc G6PDH, flagging false hits in G6PDH-based assays | Purified L. mesenteroides G6PDH, diaphorase/resazurin coupled fluorescence, 45 min | inhibition, % at 5 µM | 200,000 compounds, 0.12% hits; in the data active = inhibition above about 50%
Hits are given with their value; . = inactive; / = not tested or not shown. Rows were chosen to be rich in hits. Some 2.3% of all compounds tested hit in one or more screens of this group.

SMILES	FLuc inhib CS	Diaphorase inh	Diaphorase act	FLuc act counter	G6PDH CS
O=C(Nc1nnc(SCc2ccc(F)cc2)s1)c1ccc2c(c1)C(=O)N(c1ccccc1Cl)C2=O	.	.	.	.	.
N#C/C(=C\c1ccc(N2CCOCC2)o1)c1nc2ccccc2[nH]1	85	.	.	.	.
Cc1nn(-c2cccc(Cl)c2)c2nc(-c3ccco3)cc(C(=O)O)c12	.	.	.	.	.
COc1ccc(/C=N/Nc2nc3ccccc3c(=O)n2-c2ccccc2)cc1OC	69	.	.	.	.
O=C(COC(=O)C1(c2ccc(F)cc2)CCCC1)NCc1ccco1	.	.	.	.	.
Cc1cc(C)n(-c2nnc(N3CCN(c4ccc(F)cc4)CC3)nn2)n1	.	53	.	.	.
CCOC(=O)CC1C(=O)NCCN1Cc1cccs1 (configuration not stated)	.	.	.	.	.
Clc1cccc(-c2nnc(-c3ccccc3)o2)c1	73	.	.	.	.
C(=N\Nc1nc2ccccc2[nH]1)/c1ccncc1	.	.	.	.	.
O=C(Cn1nc(C(=O)O)c2ccccc2c1=O)NCCC1=CCCCC1	.	.	.	.	.
N/C(=N\OC(=O)c1ccc(Cl)cc1Cl)c1ccc(Cl)cc1	54	.	.	.	.
Cc1ccn2c(CNCC3OCCc4ccccc43)c(C(=O)N3CCCCCC3)nc2c1 (configuration not stated)	.	.	.	.	.
O=C(N/N=C/c1cn(-c2ccccc2)nc1-c1cccs1)c1ccncc1	.	.	.	.	.
O=C(O)Cc1csc(Nc2cccc(Cl)c2)n1	.	.	.	.	.
COc1ccc(Cl)cc1NC(=O)CN(C)CC(=O)Nc1ccc(C)cc1Br	.	.	.	.	.
Cc1cccc(-c2nnc(-c3ccc(N)cc3)o2)c1	56	.	.	.	.
Cc1cc(-c2n[nH]c(=S)n2/N=C/C(Cl)=C/c2ccccc2)n[nH]1	.	50.8	.	.	.
Cc1ccc(/C=N/Nc2cccc(C(=O)O)c2)s1	.	.	.	.	.
COc1ccc(-c2csc(C)n2)cc1OC	.	.	.	.	.
C=CCn1c(/N=C/c2ccc3c(c2)OCO3)nc2ccccc21	72	.	.	.	.
Cc1cccc(Sc2c(C=O)c3ccccc3n2C)c1	.	.	.	.	.
NC(=O)c1c(NC(=O)c2cc3ccccc3o2)sc2c1CCC2	66	.	.	.	.
COC(=O)c1ccc(COc2ccccc2/C=C(\C#N)C(=O)Nc2c(C)cccc2C)cc1	.	.	.	.	.
CCc1ccc(C(=O)Nc2nnn(CC)n2)cc1	87	.	.	.	.
COc1ccc(-c2cn3cc(C)ccc3n2)cc1OC	88	.	.	.	.
SMILES	FLuc inhib CS	Diaphorase inh	Diaphorase act	FLuc act counter	G6PDH CS
Cc1ccc(/C=C/C(=O)Nc2ccc(N(C)C)cc2)o1	67	.	.	.	.
COc1ccc(-c2cn3cccc(C)c3n2)cc1F	.	.	.	.	.
Cc1ccc(-c2cc(C(=O)NCc3ccccn3)c3ccccc3n2)cc1C	52	.	.	.	.
Cc1ccc2nc3sc(C(=O)NCc4ccco4)c(N)c3cc2c1	50	.	.	.	.
CC(C)c1nc2sc3c(=O)[nH]c(=S)[nH]c3c2c2c1CCC2	.	85	.	.	.
C=CCc1c(C)nc(-c2ccccc2)nc1N/N=C/c1ccncc1	53	.	.	.	.
O=C(CN(Cc1cccs1)C(=O)CNC(=O)c1ccco1)NC1CCCCC1	.	.	.	.	.
CCCCNC(=O)c1ccc2nc(-c3ccco3)c(-c3ccco3)nc2c1	.	53	.	.	.
COc1cc(NCCCCCCCN)c2ncccc2c1	.	.	.	.	53
C1=C(c2ccccc2)Nc2ccccc2N=C1c1ccccc1	.	.	.	.	.
CC(C)c1ccc(Nc2ncccc2C(=O)O)cc1	67	.	.	.	.
N/C(Cc1ccc(Cl)cc1Cl)=N\OC(=O)c1ccccc1	.	.	.	.	.
CCN(CC)Cc1cc(O)c(CN(CC)CC)cc1O	.	53	.	.	57
Cc1ccc(O)c(C=Nc2ccc3[nH]ncc3c2)c1	.	61	.	.	.
O=C(CSc1nc2ccccc2s1)Nc1ccc(Cl)c(C(=O)O)c1	.	.	.	.	.
CS(=O)(=O)c1ccc2nc(NC(=O)c3ccco3)sc2c1	77	.	.	.	.
O=C(NC(=S)Nn1cnnc1)c1cccc(Br)c1	.	.	.	.	.
N/C(=N\OC(=O)c1ccc(Cl)cc1)c1cccnc1	94	.	.	.	.
Brc1csc(/C=N/Nc2nc3ccccc3s2)c1	54	.	.	.	.
CC1=CC(=C2C(=O)c3ccccc3C2=O)C=C(C)N1Cc1ccco1	.	.	.	.	.
C/C(=N\NC(=O)Cn1ccc(C(F)(F)F)n1)c1ccco1	.	.	.	.	.
CC1=CC(=C2C(=O)c3ccccc3C2=O)C=C(C)O1	.	.	.	.	.
Cc1ccc(C(=O)NNC(=S)Nc2cccc3ccccc23)s1	58	.	.	.	.
COc1ccc(-c2csc(N3N=C(C)C(C)C3=O)n2)cc1 (configuration not stated)	61	.	.	.	.
CCCc1nn(C)c(C(N)=O)c1[N+](=O)[O-]	.	.	.	.	.
SMILES	FLuc inhib CS	Diaphorase inh	Diaphorase act	FLuc act counter	G6PDH CS
CCCCC[n+]1ccn(C2=C([O-])c3ccccc3C(=O)/C2=N\S(=O)(=O)c2ccccc2)c1	.	.	.	.	55
N/C(=N\OC(=O)c1ccc(Cl)cc1Cl)c1cccnc1	93	.	.	.	.
N/C(=N\OC(=O)c1cccc2ccccc12)c1cccnc1	.	.	.	.	.
S=C(Nc1ccc2nccnc2c1)N1CCOCC1	.	.	.	.	.
CCN=C1NN=C(c2cc(C)n(Cc3ccco3)c2C)CS1	91	.	.	.	.
CCOc1c(OC(C)=O)ccc(/C=C2\N=C(SCC)SC2=O)c1[N+](=O)[O-]	.	.	.	.	.
Cc1[nH]c2ccccc2c1C(=O)CSC(=S)N(C)C1CCCCC1	.	.	.	.	.
CC(C)(C)c1ccc(/C=C/C(=O)NC2=NCCS2)cc1	.	.	.	.	.
CCc1nc(N)c(C#N)c(-c2ccc(OC)c(OC)c2)c1C	.	.	.	.	.
COc1ccc(-c2nc(C(=O)O)cs2)cc1OC	.	.	.	.	.
O=C1C(=O)N(CC2CCCO2)C(c2ccccc2[N+](=O)[O-])/C1=C(/O)c1ccccc1 (configuration not stated)	.	.	.	.	.
